Results published in ChEMBL document CHEMBL3774351, “Three stories on Eph kinase inhibitors: From in silico discovery to in vivo validation” (Eur J Med Chem, 2016).
Blank lines part the entries; values can stand above or below the compound they belong to.

Assays:
MDA-MB-231 = experiment: Antitumor activity against human MDA-MB-231 cells xenografted in nude mouse assessed as tumor growth inhibition at 50 mg/kg, bid administered for 21 days relative to control; assay type: functional; details: MDA-MB-231, 504 h
Summary of the method: (§1)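 MDA-MB-231 xenografts in nude mice, treatment started at median tumor volume 108 mm3. Oral gavage of 50 mg/kg twice daily (100 mg/kg/day) for 21 days versus vehicle cohort, 9 animals per cohort. Median tumor volume followed over time. Mean body weight monitored through the treatment period.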

Mus musculus [1] = experiment: AUClast in CD-1 (ICR) mouse at 1 mg/kg, iv; assay type: ADME, organism-based; set-up: dose 1 mg/kg, route intravenous, time 0 - last; details: in vivo
Mus musculus [2] = experiment: Toxicity in nude mouse xenografted with human MDA-MB-231 cells assessed as reduction in body weight at 50 mg/kg, bid administered for 21 days measured during the treatment period; assay type: organism-based; set-up: scale not given: the % may be the effect or the level left; details: in vivo, 504 h; summary of the method: as §1
HUVEC [3] = experiment: Antiangiogenic activity in HUVEC assessed as inhibition of VEGF-A-induced angiogenic sprouting by spheroid-based sprouting assay; details: Homo sapiens
Ephrin type-B receptor 4 = biological target: T1, Ephrin type-B receptor 4 (Homo sapiens, UniProt P54760); experiment: Inhibition of N-terminal GST-fused His6-tagged human recombinant EphB4
T1 sequence (P54760 whole entry): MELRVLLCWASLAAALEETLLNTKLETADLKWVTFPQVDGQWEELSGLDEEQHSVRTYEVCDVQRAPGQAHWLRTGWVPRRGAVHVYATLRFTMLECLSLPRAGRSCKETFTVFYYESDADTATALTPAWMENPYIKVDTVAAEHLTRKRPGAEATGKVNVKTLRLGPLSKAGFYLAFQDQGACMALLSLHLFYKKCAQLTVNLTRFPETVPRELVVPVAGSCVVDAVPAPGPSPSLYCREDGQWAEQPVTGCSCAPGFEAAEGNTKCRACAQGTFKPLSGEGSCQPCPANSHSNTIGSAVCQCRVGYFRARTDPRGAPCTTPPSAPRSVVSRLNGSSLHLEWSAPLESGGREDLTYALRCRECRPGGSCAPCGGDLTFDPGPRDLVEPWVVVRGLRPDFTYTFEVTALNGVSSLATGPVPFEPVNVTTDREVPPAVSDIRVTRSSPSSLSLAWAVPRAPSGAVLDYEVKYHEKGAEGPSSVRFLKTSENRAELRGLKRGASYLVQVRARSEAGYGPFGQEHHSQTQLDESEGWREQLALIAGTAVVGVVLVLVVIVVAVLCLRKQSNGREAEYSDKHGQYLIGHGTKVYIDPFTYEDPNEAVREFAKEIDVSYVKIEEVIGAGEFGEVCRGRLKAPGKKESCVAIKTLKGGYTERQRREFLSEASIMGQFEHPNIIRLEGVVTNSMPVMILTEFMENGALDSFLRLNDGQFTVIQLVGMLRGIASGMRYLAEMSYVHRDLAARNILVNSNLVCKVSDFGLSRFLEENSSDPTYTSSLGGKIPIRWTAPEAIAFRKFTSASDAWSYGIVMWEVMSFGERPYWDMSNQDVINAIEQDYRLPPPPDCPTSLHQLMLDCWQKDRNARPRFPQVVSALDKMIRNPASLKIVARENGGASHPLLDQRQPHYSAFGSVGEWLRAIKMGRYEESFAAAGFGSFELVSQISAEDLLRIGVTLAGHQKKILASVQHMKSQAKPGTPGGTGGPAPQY
Summary of the method: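 EphB4 FRET enzymatic assay measuring inhibition of phosphorylation of a synthetic substrate, with ATP at Km.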

HUVEC [4] = experiment: Antiangiogenic activity in HUVEC assessed as reduction in branching points after 15 hrs by matrigel assay; assay type: functional, cell-based; details: Homo sapiens
Summary of the method: (§2)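 HUVEC seeded on Matrigel and incubated with compound for 15 h. Tube length, total branching points and total loops quantified against untreated control cells. Dose-response curves used to derive IC50 for each read-out. Measurements done at least in triplicate, SEM shown.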

HUVEC [5] = experiment: Antiangiogenic activity in HUVEC assessed as reduction in number of loops at 1 uM after 15 hrs by matrigel assay; assay type: functional; details: Homo sapiens
HUVEC [6] = experiment: Antiangiogenic activity in HUVEC assessed as reduction in tube length after 15 hrs by matrigel assay; assay type: functional, cell-based; details: Homo sapiens; summary of the method: as §2
HUVEC [7] = experiment: Antiangiogenic activity in HUVEC assessed as reduction in number of loops after 15 hrs by matrigel assay; assay type: functional, cell-based; details: Homo sapiens; summary of the method: as §2
HUVEC [8] = experiment: Antiangiogenic activity in HUVEC assessed as reduction in branching points at 1 uM after 15 hrs by matrigel assay; assay type: functional; details: Homo sapiens
[9] = Half life in human liver microsomes at 0.1 uM up to 60 mins by HPLC-MS/MS analysis

- AUClast (Mus musculus [1]): 0.039 µg·h/mL
Structure (SMILES): Cc1ccc(O)cc1-n1c(N)c(C(N)=O)c2nc3ccccc3nc21
- inhibition in vivo at 50 mg/kg (MDA-MB-231): 80%
- Activity (Mus musculus [2]): <= 16%
- IC50 (HUVEC [3]): 1.5 µM

- IC50 (Ephrin type-B receptor 4): 0.3 µM
Structure (SMILES): COc1cccc(-n2c(N)c(C(N)=O)c3nc4ccccc4nc32)c1

Structure (SMILES): COc1ccccc1-n1c(-c2ccc(O)cc2C)cn2c3c(=O)[nH]c(=O)n(C)c3nc12
- IC50 (HUVEC [4]): 0.191 µM
- inhibition at 1 µM (HUVEC [5]): 97%
- IC50 (HUVEC [6]): 1.7 µM
- IC50 (HUVEC [7]): 0.071 µM
- inhibition at 1 µM (HUVEC [8]): 87%

- half-life at 1 h, 0.1 µM [9]: > 1 h
Structure (SMILES): CC(C)NCC(O)COc1cccc2ccccc12 (stereo unspecified) [PROPRANOLOL]
